One assay concerns UO-31. The assay is described as follows: Cytotoxicity against human UO31 cells assessed as cell growth at 10 uM after 48 hrs by SRB assay. It counts as functional. Particulars: UO-31, 48 h, read-out: Activity. The procedure, abridged: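 This was a single-concentration screen on UO-31 in RPMI 1640 with 5% FBS. Compound went on 24 h after plating, with 48 h exposure at 37 °C. End point was sulforhodamine B protein staining read at 515 nm. Results are percent growth of treated cells relative to untreated controls and time-zero plates.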

The subject of a further assay is K562. The assay is described as follows: Cytotoxicity against human K562 cells assessed as cell growth at 10 uM after 48 hrs by SRB assay. It counts as functional. Particulars: K562, 48 h, read-out: Activity. The procedure, abridged:
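NCI single-dose screen at 10 µM. Cells were incubated 48 h and the end point was read by sulforhodamine B protein staining. Results are given as percent growth of treated cells relative to untreated controls. Growth of 32% or less was counted as active.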

Consider `O=C(CCc1nnc(-c2cc(O)c(O)c(O)c2)o1)c1nc2ccccc2[nH]1`, for which the growth at 10 µM in the assay with UO-31 was found to be 62.2%.

For the molecule `O=C(CCc1nnc(/C=C/c2ccccc2)o1)c1nc2ccccc2[nH]1`, the growth at 10 µM in the assay on K562 was found to be 24.6%.

Consider `O=C(CCc1nnc2sc(-c3cc(O)c(O)c(O)c3)nn12)c1nc2ccccc2[nH]1`, for which the growth at 10 µM in the assay with K562 came to 8.3%.

For the molecule `Nc1cc(Br)c(-c2nn3c(CCC(=O)c4nc5ccccc5[nH]4)nnc3s2)c(Br)c1`, the growth at 10 µM in the assay on K562 amounted to 7.05%.

For `O=C(CCc1nnc2sc(/C=C/c3ccccc3)nn12)c1nc2ccccc2[nH]1`, the growth at 10 µM in the assay on K562 was found to be 2.17%.

(Values after ChEMBL document CHEMBL2157987, “Benzimidazole bearing oxadiazole and triazolo-thiadiazoles nucleus: design and synthesis as anticancer agents” (2012).)
